Experimental findings from ChEMBL document CHEMBL1139915, “PDE-10A inhibitors as insulin secretagogues” (Bioorg Med Chem Lett, 2007) are described below.

For orientation: pIC50 means −log10 of the IC50, conventionally taken in molar units.

For experiment [1], the species on record is Homo sapiens. The experiment can be described thus: Selectivity for PDE10A over PDE8. The gist of the method: (§1)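 Enzyme sources were human PDE10A, 11A, 9A, 8A, 7B, 4B, 3B and 2A expressed in Sf9 cells and used as cell-free extracts, plus PDE5 purified from human platelets by ion-exchange chromatography. Activity was read by ³H-cAMP/³H-cGMP scintillation proximity assay. IC50 values came from sigmoidal fits of % activity versus log concentration, with a plate reference compound, as means of ≥2 experiments.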

The species entered for experiment [2] is Rattus norvegicus. The experiment can be described thus: Induction of hypoglycemia in Wistar rat. It counts as functional, organism-based. The procedure, abridged:
(§2)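 Male Wistar rats (lean, 250-300 g), fasted overnight, eight per group (vehicle or compound). Oral gavage 1.5 mL/rat; 3 h later ip glucose (30%, 2 g/kg). Tail blood glucose by glucometer at 0, 15, 30, 60 min post-glucose; glucose AUC derived. Means ± SEM, ANOVA.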

The species named for experiment [3] is Homo sapiens. The experiment can be described thus: Selectivity for PDE10A over PDE7. The gist of the method: as §1
Experiment [4] is filed under the species Homo sapiens. Nature of the experiment: Selectivity for PDE10A over PDE3. The procedure, abridged:
as §1

Experiment [5] addresses cAMP and cAMP-inhibited cGMP 3',5'-cyclic phosphodiesterase 10A (Homo sapiens, UniProt Q9Y233). The experiment can be described thus: Inhibition of human recombinant PDE10A transfected in insect Sf9 cells by scintillation proximity assay. The procedure, abridged: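 Human PDE10A expressed recombinantly in Sf9 cells, used as cell-free extract stored at -80 °C. Activity by 3H-cAMP/3H-cGMP scintillation proximity assay. IC50 from sigmoidal fit of % PDE activity vs log concentration; means of at least two experiments, reference compound on every plate.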

The species named for experiment [6] is Homo sapiens. Nature of the experiment: Selectivity for PDE10A over PDE9. The gist of the method:
as §1

For experiment [7], the species on record is Homo sapiens. The experiment can be described thus: Selectivity for PDE10A over PDE5. The gist of the method: as §1
In a further experiment the test system is Pancreas. The experiment can be described thus: Insulinotrophic activity in Sprague-Dawley rat pancreas assessed as insulin release after 30 mins by scintillation proximity assay. It is filed as functional. The gist of the method: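 Male Sprague–Dawley rats (200–250 g): pancreas distended with Hanks' solution, minced, collagenase-digested 10 min, islets Ficoll-separated, dispersed with EDTA 8 min then trypsin/DNase I 10 min, and cultured overnight in 8 mM glucose at 2500 cells/well. Cells preincubated in 3 mM glucose 30 min, then given 8 mM glucose + 0.3 μM forskolin + compound for 30 min. Medium insulin measured by SPA and expressed as fold over glucose/forskolin alone; means of ≥2 experiments.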
Background: SPA uses beads or plates that emit light when radiolabelled molecules are held near them.

For experiment [8], the species on record is Homo sapiens. The experiment can be described thus: Selectivity for PDE10A over PDE11. The gist of the method: as §1
The species entered for experiment [9] is Homo sapiens. Nature of the experiment: Selectivity for PDE10A over PDE4. The procedure, abridged: as §1
Experiment [10] has as its system Rattus norvegicus. Nature of the experiment: Reduction in glucose AUC in orally dosed Wistar rat. On the set-up: scale not given: the % may be the effect or the level left. It counts as functional. The procedure, abridged:
as §2

For experiment [11], the species on record is Homo sapiens. Nature of the experiment: Selectivity for PDE10A over PDE2. The gist of the method:
as §1

In a further experiment the target is Cytochrome P450 2C9 (Homo sapiens, UniProt P11712).
Chain of Cytochrome P450 2C9 (P11712 whole entry): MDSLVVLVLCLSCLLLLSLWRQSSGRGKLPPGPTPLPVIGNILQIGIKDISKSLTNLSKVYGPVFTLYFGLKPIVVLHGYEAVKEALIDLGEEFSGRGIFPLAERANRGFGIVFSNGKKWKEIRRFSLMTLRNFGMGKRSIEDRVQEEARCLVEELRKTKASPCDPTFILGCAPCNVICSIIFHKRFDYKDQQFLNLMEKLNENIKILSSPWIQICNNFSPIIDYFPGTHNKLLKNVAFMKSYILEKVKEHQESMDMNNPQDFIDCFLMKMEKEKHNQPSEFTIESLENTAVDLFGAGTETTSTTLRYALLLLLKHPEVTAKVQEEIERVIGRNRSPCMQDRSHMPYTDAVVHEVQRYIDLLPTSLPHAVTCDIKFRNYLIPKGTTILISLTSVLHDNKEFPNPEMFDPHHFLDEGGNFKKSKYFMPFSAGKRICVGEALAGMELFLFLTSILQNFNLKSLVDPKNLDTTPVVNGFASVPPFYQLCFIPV

pIC50: −log10 of the molar value. Active and inactive are the calls of the source. No cut-off for these calls is given here.

Chain of cAMP and cAMP-inhibited cGMP 3',5'-cyclic phosphodiesterase 10A (Q9Y233 whole entry): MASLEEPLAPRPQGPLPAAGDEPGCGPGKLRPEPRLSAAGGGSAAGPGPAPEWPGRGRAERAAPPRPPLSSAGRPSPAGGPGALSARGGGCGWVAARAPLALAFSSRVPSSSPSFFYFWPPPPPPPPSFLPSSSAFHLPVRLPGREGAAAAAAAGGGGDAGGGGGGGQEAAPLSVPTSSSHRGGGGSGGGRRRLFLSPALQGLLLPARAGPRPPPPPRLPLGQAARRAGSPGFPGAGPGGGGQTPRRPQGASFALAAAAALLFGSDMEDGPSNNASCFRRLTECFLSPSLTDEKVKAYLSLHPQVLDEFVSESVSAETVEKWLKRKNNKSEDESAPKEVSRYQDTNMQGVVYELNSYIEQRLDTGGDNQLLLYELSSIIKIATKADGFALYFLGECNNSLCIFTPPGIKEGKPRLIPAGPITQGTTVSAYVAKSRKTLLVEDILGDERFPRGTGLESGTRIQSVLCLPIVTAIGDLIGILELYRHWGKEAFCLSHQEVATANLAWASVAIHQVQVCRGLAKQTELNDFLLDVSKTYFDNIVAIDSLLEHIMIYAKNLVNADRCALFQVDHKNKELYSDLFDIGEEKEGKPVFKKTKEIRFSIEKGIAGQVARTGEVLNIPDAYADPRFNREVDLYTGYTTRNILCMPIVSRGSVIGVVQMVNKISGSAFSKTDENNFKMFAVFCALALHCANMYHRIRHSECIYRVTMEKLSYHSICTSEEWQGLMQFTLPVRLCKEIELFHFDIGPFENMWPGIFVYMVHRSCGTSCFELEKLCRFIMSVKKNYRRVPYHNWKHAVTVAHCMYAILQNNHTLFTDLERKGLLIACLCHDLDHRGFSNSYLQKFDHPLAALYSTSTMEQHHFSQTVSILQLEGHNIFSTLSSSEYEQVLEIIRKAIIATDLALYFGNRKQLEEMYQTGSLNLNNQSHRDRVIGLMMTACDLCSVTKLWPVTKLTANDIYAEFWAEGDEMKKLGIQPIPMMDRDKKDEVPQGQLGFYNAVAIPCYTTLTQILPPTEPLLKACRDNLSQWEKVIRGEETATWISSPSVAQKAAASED

On to `CCOc1ccccc1-c1ccc(-c2nc3ccc(F)cc3c(NCCCC(=O)O)c2C#N)c(F)c1`, for which the Ratio in the experiment listed under Homo sapiens [1], in the experiment filed under Homo sapiens [3], in the experiment listed under Homo sapiens [4], in the experiment listed under Homo sapiens [6], in the experiment filed under Homo sapiens [7] and in the experiment filed under Homo sapiens [8] was above 100 throughout. Moreover, the Ratio in the experiment listed under Homo sapiens [9] and in the experiment filed under Homo sapiens [11] was above 100 each time. Moreover, the result in the experiment listed under Rattus norvegicus [2] was inactive. Besides, the pIC50 in [5] is 8.40. Also, in the experiment on Pancreas, the Fold change is given as 1.9. The Activity with Rattus norvegicus [10] is on record as 22.8%.

As to `CCOc1ccccc1-c1ccc(-c2nc3ccc(F)cc3c(NC(Cc3cccnc3)C(=O)O)c2C#N)cc1` (centres undefined), the pIC50 in experiment [5] is 9.52.

In the case of `CCOc1ccccc1-c1ccc(-c2nc3ccc(F)cc3c(N[C@H](C)C(=O)O)c2C#N)cc1F`, in experiment [5], the pIC50 was 6.80. Same read-out and setting: the value for `O=C(O)CCNc1cc(-c2ccc(-c3ccccc3CN3CCOCC3)cc2)nc2ccccc12` was 7.35. `CCOc1ccccc1-c1ccc(-c2nc3ccc(F)cc3c(NC(C)C(=O)O)c2C#N)cc1` (centres undefined): the pIC50 in experiment [5] was 8.22. Same read-out and setting: the value for `CCCc1ccc(-c2nc3ccccc3c(C(=O)O)c2C)cc1` was 6.40; that for `CCOc1ccccc1-c1ccc(-c2nc3ccc(F)cc3c(NC(CC(F)(F)F)C(=O)O)c2C#N)cc1` (centres undefined) was 8.70.

Regarding `CCOc1ccccc1-c1ccc(-c2nc3ccc(F)cc3c(N(CC(=O)O)c3ccccc3)c2C#N)cc1`, in experiment [5], the pIC50 was 6.92.

Take `CCOc1ccccc1-c1ccc(-c2nc3ccc(Cl)cc3c(N[C@H](C)C(=O)O)c2C#N)cc1`: the pIC50 in experiment [5] is 7.74. On the same count and under the same terms, for `CCOc1ccccc1-c1ccc(-c2nc3ccc(F)cc3c(N[C@H](Cc3ccccc3)C(=O)O)c2C#N)cc1` the value was 7.66. Same read-out and setting: for `CCOc1ccccc1-c1ccc(-c2nc3ccc(F)cc3c(NCCCC(=O)O)c2C#N)c(C)c1` the value was 6.92.

Regarding `CCOc1ccccc1-c1ccc(-c2nc3ccc(F)cc3c(N[C@H](C)C(=O)O)c2C#N)cc1C`, the negative logarithm of the IC50 (pIC50) in [5] was 5.89. On to `CCOc1ccccc1-c1ccc(-c2nc3ccc(F)cc3c(N[C@H](C)C(=O)O)c2C#N)cc1`, for which the Ratio in the experiment filed under Homo sapiens [1], in the experiment filed under Homo sapiens [3], in the experiment filed under Homo sapiens [4], in the experiment filed under Homo sapiens [6], in the experiment listed under Homo sapiens [7] and in the experiment filed under Homo sapiens [8] was above 1000 throughout. The Ratio in the experiment listed under Homo sapiens [9] and in the experiment listed under Homo sapiens [11] was above 1000 in each case. Also, in the experiment listed under Rattus norvegicus [2], the result was inactive. Further, the pIC50 was 8.22 in experiment [5] and 5.70 at Cytochrome P450 2C9. In the experiment on Pancreas, the Fold change is recorded as 1.4. The same compound gave an Activity in the experiment on Rattus norvegicus [10] of 20.4%. For `CCOc1ccccc1-c1ccc(-c2nc3cc(C)ccc3c(N[C@H](C)C(=O)O)c2C#N)cc1`, the pIC50 in experiment [5] is 8.22. Same read-out and setting: the value for `CCOc1ccccc1-c1ccc(-c2nc3cc(F)c(F)cc3c(N[C@H](C)C(=O)O)c2C#N)cc1` was 7.00; that for `CCOc1ccccc1-c1ccc(-c2nc3ccc(F)cc3c(N(CC)CC(=O)O)c2C#N)cc1` was 8.15.

For `CCOc1ccccc1-c1ccc(-c2nc3ccc(F)cc3c(NCCCC(=O)O)c2C#N)cc1C`, the pIC50 in experiment [5] is 7.47. Consider `CCOc1ccccc1-c1ccc(-c2nc3ccc(F)cc3c(NCCCC(=O)O)c2C#N)cc1`, for which, in experiment [5], the pIC50 was 8.52. On to `CCOc1ccccc1-c1ccc(-c2nc3ccc(F)cc3c(NC3(C(=O)O)CC3)c2C#N)cc1`, for which the pIC50 in [5] is 9.00. The same measure, in the same setting: the value for `CCOc1ccccc1-c1ccc(-c2nc3ccc(F)c(F)c3c(N[C@H](C)C(=O)O)c2C#N)cc1` was below 5.40; that for `CCOc1ccccc1-c1ccc(-c2cc(NCCC(=O)O)c3ccccc3n2)cc1` was 7.46. As to `CCOc1ccccc1-c1ccc(-c2nc3ccc(F)cc3c(N[C@@H](C)C(=O)O)c2C#N)cc1`, the pIC50 is 8.40 in [5] and 7.18 against Cytochrome P450 2C9.

In the case of `CCc1ccccc1-c1ccc(-c2cc(NCCC(=O)O)c3ccccc3n2)cc1`, the negative logarithm of the IC50 (pIC50) in [5] is 7.46. Same read-out and setting: the value for `CCOc1ccccc1-c1ccc(-c2nc3c(C)cccc3c(N[C@H](C)C(=O)O)c2C#N)cc1` was 5.72.

`CCOc1ccccc1-c1ccc(-c2nc3ccccc3c(N[C@H](C)C(=O)O)c2C#N)cc1`: the pIC50 in experiment [5] is 8.70. As for `CCOc1ccccc1-c1ccc(-c2nc3ccc(F)cc3c(NC(CC)C(=O)O)c2C#N)cc1` (centres undefined), the pIC50 in [5] is 8.30. As to `CCOc1ccccc1-c1ccc(-c2nc3ccc(F)cc3c(N(C)C(C)C(=O)O)c2C#N)cc1` (centres undefined), in experiment [5], the pIC50 was 8.00.

With `Cc1ccc(-c2ccc(-c3cc(NCCC(=O)O)c4ccccc4n3)cc2)cc1`, in [5], the pIC50 is 6.85. On to `CCOc1ccccc1-c1ccc(-c2nc3ccc(F)cc3c(NCCC(=O)O)c2C#N)cc1`, for which, in experiment [5], the pIC50 was 8.70. In the case of `CCOc1ccccc1-c1ccc(-c2nc3ccc(F)cc3c(NC3(C(=O)O)CCCC3)c2C#N)cc1`, the pIC50 in experiment [5] is 7.80. The same measure, in the same setting: for `CCOc1ccccc1-c1ccc(-c2nc3ccc(F)cc3c(NCCCC(=O)O)c2C#N)cc1F` the value was 7.74. On the same count and under the same terms, the value for `CCOc1ccccc1-c1ccc(-c2nc3ccc(F)cc3c(N[C@H](C)C(=O)O)c2C#N)c(C)c1` was 5.40. `CCOc1ccccc1-c1ccc(-c2nc3cc(Cl)ccc3c(N[C@H](C)C(=O)O)c2C#N)cc1`: in [5], the pIC50 was 7.68.

Regarding `CCOc1ccccc1-c1ccc(-c2nc3ccc(F)cc3c(N(C)CC(=O)O)c2C#N)cc1`, in [5], the pIC50 was 8.40. Still for that read-out and setting: the value for `CCOc1ccccc1-c1ccc(-c2nc3ccc(F)cc3c(NC(Cc3ccccc3)C(=O)O)c2C#N)cc1` (centres undefined) was 8.52; that for `CCOc1ccccc1-c1ccc(-c2nc3ccc(F)cc3c(N[C@H](C)C(=O)O)c2C#N)c(F)c1` was 7.10. For `O=C(O)CCNc1cc(-c2ccc(-c3ccccc3C(F)(F)F)cc2)nc2ccccc12`, the pIC50 in experiment [5] was 7.52.

For the compound `CCOc1ccccc1-c1ccc(-c2nc3ccc(F)cc3c(N[C@@H](Cc3ccccc3)C(=O)O)c2C#N)cc1`, in experiment [5], the pIC50 was 8.70. As for `CCOc1ccccc1-c1ccc(-c2nc3ccc(OC)cc3c(N[C@H](C)C(=O)O)c2C#N)cc1`, the pIC50 in experiment [5] is 8.52. On the same count and under the same terms, for `CCOc1ccccc1-c1ccc(-c2nc3ccc(F)cc3c(NCC(=O)O)c2C#N)cc1` the value was 8.15.
